Calls of active or inactive are those of the source.
Key:
Format in all cases: cell-based
[1] = target: (E3-independent) E2 ubiquitin-conjugating enzyme (Homo sapiens) (UniProt Q9C0C9); experiment: Binding affinity to UBE2O in human NCI-H358 cells at 1 uM by mass spectrometry based pull down assay
[2] = target: ADP-ribose glycohydrolase OARD1 (Homo sapiens) (UniProt Q9Y530); experiment: Binding affinity to OARD1 in human NCI-H23 cells at 1 uM by mass spectrometry based pull down assay
[3] = target: Small ribosomal subunit protein uS7m (Homo sapiens) (UniProt Q9Y2R9); experiment: Binding affinity to MRPS7 in human NCI-H23 cells at 1 uM by mass spectrometry based pull down assay
[4] = target: Aminoacyl tRNA synthase complex-interacting multifunctional protein 1 (Homo sapiens) (UniProt Q12904); experiment: Binding affinity to AIMP1 in human NCI-H358 cells at 1 uM by mass spectrometry based pull down assay
Sequence of Aminoacyl tRNA synthase complex-interacting multifunctional protein 1 (Homo sapiens) (Q12904 whole entry, one chain of several): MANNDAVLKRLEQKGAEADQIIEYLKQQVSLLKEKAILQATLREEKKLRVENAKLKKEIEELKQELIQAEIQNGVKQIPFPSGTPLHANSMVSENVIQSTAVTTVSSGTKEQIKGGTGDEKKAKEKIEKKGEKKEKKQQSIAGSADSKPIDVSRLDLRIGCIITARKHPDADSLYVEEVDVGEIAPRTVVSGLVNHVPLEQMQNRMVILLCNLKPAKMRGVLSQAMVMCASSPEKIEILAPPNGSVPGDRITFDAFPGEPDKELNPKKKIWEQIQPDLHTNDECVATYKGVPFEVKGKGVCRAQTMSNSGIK
In short: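 NCI-H23 or NCI-H358 cells were grown and lysed. Lysates were incubated overnight at 4 °C with 1 μM biotinylated covalent probe or DMSO, then pulled down on streptavidin beads. Proteins were run on polyacrylamide gels and stained with Coomassie. Bands were excised, digested and identified by mass spectrometry.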

[5] = target: T1, Dual specificity mitogen-activated protein kinase kinase 5 (Homo sapiens) (UniProt Q13163); experiment: Binding affinity to MAP2K5 in human NCI-H23 cells at 1 uM by mass spectrometry based pull down assay
T1 sequence (whole entry): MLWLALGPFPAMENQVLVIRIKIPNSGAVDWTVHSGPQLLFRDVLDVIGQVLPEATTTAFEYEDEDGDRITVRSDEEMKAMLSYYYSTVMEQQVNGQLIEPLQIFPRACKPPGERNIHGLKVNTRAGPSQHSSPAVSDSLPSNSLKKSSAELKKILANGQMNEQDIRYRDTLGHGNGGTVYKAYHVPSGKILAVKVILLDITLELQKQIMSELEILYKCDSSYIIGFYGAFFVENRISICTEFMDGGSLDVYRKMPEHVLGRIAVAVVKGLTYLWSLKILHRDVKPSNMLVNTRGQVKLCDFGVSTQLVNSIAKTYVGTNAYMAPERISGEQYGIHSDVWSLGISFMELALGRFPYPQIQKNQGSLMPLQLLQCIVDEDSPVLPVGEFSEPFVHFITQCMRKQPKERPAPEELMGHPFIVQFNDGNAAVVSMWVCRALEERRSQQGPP

[6] = target: Pyruvate dehydrogenase E1 component subunit beta, mitochondrial (Homo sapiens) (UniProt P11177); experiment: Binding affinity to PDHB in human NCI-H23 cells at 1 uM by mass spectrometry based pull down assay
Sequence of Pyruvate dehydrogenase E1 component subunit beta, mitochondrial (Homo sapiens) (P11177 whole entry): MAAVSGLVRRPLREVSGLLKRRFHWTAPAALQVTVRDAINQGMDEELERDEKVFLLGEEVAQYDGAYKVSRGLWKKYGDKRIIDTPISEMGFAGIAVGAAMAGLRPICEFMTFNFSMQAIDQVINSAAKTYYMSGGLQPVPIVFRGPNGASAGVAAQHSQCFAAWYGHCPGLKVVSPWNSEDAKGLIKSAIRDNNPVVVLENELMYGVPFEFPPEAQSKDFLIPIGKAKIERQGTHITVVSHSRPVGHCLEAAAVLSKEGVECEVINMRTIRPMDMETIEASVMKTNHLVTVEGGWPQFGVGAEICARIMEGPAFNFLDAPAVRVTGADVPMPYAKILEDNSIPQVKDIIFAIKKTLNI

[7] = target: GTP-binding protein Rheb (Homo sapiens) (UniProt Q15382); experiment: Binding affinity to RHEB in human NCI-H358 cells at 1 uM by mass spectrometry based pull down assay
Sequence of GTP-binding protein Rheb (Homo sapiens) (Q15382 whole entry): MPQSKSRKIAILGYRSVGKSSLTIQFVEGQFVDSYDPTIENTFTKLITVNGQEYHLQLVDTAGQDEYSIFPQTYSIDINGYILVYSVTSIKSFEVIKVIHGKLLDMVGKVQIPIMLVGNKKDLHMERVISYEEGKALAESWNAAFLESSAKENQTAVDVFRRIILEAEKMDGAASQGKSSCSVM

[8] = target: Glutamine--fructose-6-phosphate aminotransferase [isomerizing] 1 (Homo sapiens) (UniProt Q06210); experiment: Binding affinity to GFPT1 in human NCI-H358 cells at 1 uM by mass spectrometry based pull down assay
Sequence of Glutamine--fructose-6-phosphate aminotransferase [isomerizing] 1 (Homo sapiens) (Q06210 whole entry): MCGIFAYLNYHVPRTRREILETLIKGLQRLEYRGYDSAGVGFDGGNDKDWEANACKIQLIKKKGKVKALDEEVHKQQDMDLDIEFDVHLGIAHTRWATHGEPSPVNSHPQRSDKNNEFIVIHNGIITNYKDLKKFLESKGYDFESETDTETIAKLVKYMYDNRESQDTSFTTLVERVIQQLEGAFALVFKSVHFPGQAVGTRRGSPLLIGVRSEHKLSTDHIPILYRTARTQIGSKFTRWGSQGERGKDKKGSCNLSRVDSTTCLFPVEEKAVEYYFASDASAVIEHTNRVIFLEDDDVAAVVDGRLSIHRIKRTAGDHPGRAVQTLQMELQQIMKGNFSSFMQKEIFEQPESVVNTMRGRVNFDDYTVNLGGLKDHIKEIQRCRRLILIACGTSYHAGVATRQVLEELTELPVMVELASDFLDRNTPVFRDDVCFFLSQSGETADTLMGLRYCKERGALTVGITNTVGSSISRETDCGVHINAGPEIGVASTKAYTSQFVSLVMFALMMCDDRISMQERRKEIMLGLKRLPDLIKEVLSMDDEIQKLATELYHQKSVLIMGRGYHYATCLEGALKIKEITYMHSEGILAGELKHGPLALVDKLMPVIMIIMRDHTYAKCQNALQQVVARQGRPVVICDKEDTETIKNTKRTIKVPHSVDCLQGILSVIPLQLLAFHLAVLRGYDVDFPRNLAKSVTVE

Measured: Activity

Sequence of ADP-ribose glycohydrolase OARD1 (Homo sapiens) (Q9Y530 whole entry): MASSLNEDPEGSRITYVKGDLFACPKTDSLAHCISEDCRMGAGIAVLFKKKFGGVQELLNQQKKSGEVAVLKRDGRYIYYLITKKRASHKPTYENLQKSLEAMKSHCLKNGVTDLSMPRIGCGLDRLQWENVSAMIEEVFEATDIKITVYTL
Sequence of (E3-independent) E2 ubiquitin-conjugating enzyme (Homo sapiens) (Q9C0C9 whole entry): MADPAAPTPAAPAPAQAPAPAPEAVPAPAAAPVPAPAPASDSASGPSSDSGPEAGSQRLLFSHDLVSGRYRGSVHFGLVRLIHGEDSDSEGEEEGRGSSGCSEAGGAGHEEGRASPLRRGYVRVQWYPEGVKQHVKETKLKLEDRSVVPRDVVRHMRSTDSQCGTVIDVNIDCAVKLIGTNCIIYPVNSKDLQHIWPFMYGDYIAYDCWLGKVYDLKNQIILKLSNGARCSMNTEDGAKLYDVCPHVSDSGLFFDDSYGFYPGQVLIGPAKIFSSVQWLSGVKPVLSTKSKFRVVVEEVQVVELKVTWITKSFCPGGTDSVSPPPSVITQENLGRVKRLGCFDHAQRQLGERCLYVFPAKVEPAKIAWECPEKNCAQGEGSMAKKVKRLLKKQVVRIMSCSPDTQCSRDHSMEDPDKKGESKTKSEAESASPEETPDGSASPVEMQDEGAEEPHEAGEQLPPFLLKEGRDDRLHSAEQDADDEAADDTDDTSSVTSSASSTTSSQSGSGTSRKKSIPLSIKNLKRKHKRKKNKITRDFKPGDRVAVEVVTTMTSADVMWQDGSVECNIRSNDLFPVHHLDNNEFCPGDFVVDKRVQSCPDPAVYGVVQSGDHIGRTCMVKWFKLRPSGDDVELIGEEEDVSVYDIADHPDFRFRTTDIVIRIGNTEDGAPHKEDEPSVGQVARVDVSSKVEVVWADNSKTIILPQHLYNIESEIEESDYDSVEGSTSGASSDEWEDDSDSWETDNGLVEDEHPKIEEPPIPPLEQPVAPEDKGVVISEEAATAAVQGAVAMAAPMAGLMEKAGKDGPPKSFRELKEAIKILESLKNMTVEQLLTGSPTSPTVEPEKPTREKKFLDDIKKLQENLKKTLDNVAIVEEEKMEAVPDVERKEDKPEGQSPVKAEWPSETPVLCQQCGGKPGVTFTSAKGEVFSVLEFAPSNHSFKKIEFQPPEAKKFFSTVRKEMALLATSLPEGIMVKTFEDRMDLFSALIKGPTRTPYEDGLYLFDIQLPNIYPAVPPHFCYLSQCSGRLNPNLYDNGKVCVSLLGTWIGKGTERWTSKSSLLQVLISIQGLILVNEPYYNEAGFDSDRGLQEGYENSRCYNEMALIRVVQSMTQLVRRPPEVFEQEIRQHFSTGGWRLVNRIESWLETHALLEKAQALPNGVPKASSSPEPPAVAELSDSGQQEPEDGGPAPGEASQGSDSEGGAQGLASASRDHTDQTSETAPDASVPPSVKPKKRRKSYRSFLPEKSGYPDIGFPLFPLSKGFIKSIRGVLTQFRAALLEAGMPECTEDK

C=CC(=O)Nc1ccccc1Nc1nc(Nc2ccc(N3CCN(CCOCCOCCOCCNC(=O)CCCC[C@@H]4SC[C@@H]5NC(=O)N[C@@H]54)CC3)cc2)ncc1Cl
active: [1] | [2] | [3] | [4] | [5] | [6] | [7] | [8]

— ChEMBL document CHEMBL4118021, “Studies of TAK1-centered polypharmacology with novel covalent TAK1 inhibitors” (Bioorg Med Chem, 2017)
